Results of several laboratories.
Each line is one published result; the experiments were not run side by side.
Target: Mitogen-activated protein kinase 8 (MAPK8, Homo sapiens, UniProt P45983)

test | conditions | remaining binding [%] | SMILES
binding, competition with immobilised ligand | 1 µM | 0.3 | O=C(c1ccc(Nc2ncc(Cl)c(-c3ccc(Cl)s3)n2)cc1)N1CCC(N2CCCC2)CC1
binding, competition with immobilised ligand | 1 µM | 100 | CN(C)c1nccc(-c2cnn3ncccc23)n1
cell-free assay, competition with immobilised ligand | 0.1 µM | 80 | Cc1c[nH]c2nccc(Oc3c(F)cc(Nc4cc(Cl)nc(N)n4)cc3F)c12
binding, competition with immobilised ligand | 1 µM | 65 | O=C(Nc1c[nH]nc1C(=O)NC1CCNCC1)c1cc(F)cc(F)c1
binding, competition with immobilised ligand | 1 µM | 4.5 | Cc1cnc(Nc2ccc(C(=O)N3CCC(N4CCCC4)CC3)cc2)nc1-c1cc2ccccc2s1
binding, competition with immobilised ligand | 1 µM | 82 | CNC(=O)[C@@H]1CC[C@@H](n2c(-c3ccc4cnccc4c3)nc3ccc(C(=O)NCc4cccc(C(N)=O)c4)cc32)C1
cell-free assay, competition with immobilised ligand | 10 µM | 73 | CC(C)(C)c1ccc(-c2nc(CBr)nn2-c2cccc(O)c2)cc1
cell-free assay, competition with immobilised ligand | 1 µM | 100 | C[C@H](c1ccc(F)cc1)N(Cc1cccc(C(=O)O)c1)C(=O)c1cnc2ccccc2c1
binding, competition with immobilised ligand | 1 µM | 26 | c1cnn2ncc(-c3ccnc(N4CCC45COC5)n3)c2c1
cell-free assay, competition with immobilised ligand | 0.1 µM | 100 | Nc1c(C(=O)NCc2ccc(C(=O)NCCCC3CCCCC3)cc2)cnn1-c1ccccc1
binding, competition with immobilised ligand | 1 µM | 94 | CC1CCCN1c1nccc(-c2cnn3ncccc23)n1 (stereo not drawn)
binding, competition with immobilised ligand | 1 µM | 3 | O=C(c1ccc(Nc2ncc(Cl)c(-c3cc4ccccc4s3)n2)cc1)N1CCC(N2CCCC2)CC1
binding | 1 µM | 89 | F[C@@H]1CCN(c2nccc(-c3cnn4ncccc34)n2)C1
cell-free assay, competition with immobilised ligand | 0.1 µM | 85 | CS(=O)(=O)N1CCCC(NC(=O)[C@H](CCC2CCCCC2)NC(=O)c2ccc(CNc3ncnc4c3nnn4-c3ccccc3)cc2)C1 (stereo partly drawn)
cell-free assay, competition with immobilised ligand | 10 µM | 14 | COC(=O)Nc1nc2ccc(C(=O)c3ccccc3)cc2[nH]1
cell-free assay, competition with immobilised ligand | 1 µM | 100 | Cc1c(NC(=O)c2cc(C(N)=O)nc3cc(F)ccc23)c(C(F)(F)F)nn1Cc1ccc(C(C)(C)C)cc1
binding, competition with immobilised ligand | 1 µM | 34 | C[C@H]1CCN(c2nccc(-c3cnn4ncccc34)n2)C1
binding, competition with immobilised ligand | 1 µM | 87 | COc1cnc(Nc2cccc(S(N)(=O)=O)c2)nc1N1CCN(c2ccccc2)CC1
cell-free assay, competition with immobilised ligand | 0.1 µM | 98 | C[C@H](c1ccnc(Nc2nc3ccc(-c4cc(N(C)C)ncn4)cc3[nH]2)c1)N1CCN(C(=O)CC(F)(F)F)CC1
binding, competition with immobilised ligand | 10 µM | 24 | c1cncc(-c2cccc(Nc3nccc(NC4CCCCC4)n3)c2)c1
binding | 1 µM | 100 | CN(c1nccc(-c2cnn3ncccc23)n1)C1CC1
cell-free assay, competition with immobilised ligand | 0.1 µM | 88 | Cn1nc(C(=O)NCc2ccc(C(=O)O)cc2)cc1-c1ccc2[nH]ccc2c1
binding | 1 µM | 27 | N[C@@H]1CCN(c2nccc(-c3cnn4ncccc34)n2)C1
binding, competition with immobilised ligand | 0.5 µM | 54 | C[C@@H]1CN(c2ccc3ncc(-c4ccc5[nH]nc(C6CC6)c5c4)n3n2)C[C@H](C)O1
